From PubChem BioAssay AID624467 (The Scripps Research Institute Molecular Screening Center, 2012) come the findings set out here.

About 3,600 (1%) of roughly 360,000 compounds were called active.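 How the source made its calls: active means activation above the mean activation of all test compounds in the run plus 3 SD (cut at about 38% in these data); inactive means the rest.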 The sample as a whole holds a higher share of actives than the screen did.

Trace amine-associated receptor 1 (Homo sapiens), sequence (Q96RJ0 whole entry, looked up): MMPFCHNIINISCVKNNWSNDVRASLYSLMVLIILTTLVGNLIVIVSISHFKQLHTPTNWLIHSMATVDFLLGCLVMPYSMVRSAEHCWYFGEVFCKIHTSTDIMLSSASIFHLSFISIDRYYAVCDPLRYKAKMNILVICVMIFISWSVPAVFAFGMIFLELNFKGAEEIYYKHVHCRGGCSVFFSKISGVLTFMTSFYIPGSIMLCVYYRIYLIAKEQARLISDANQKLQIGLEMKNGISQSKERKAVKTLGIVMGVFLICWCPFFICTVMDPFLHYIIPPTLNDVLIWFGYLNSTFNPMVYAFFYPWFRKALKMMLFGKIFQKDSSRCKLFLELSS

The test concerns the target Trace amine-associated receptor 1 (Homo sapiens) (UniProt Q96RJ0). Nature of the test: human TAAR1 agonists, primary screen, Fluo-8 calcium fluorescence, CHO RD-HGA16 cells (AID 624467). The note with it: CHO RD-HGA16 TAAR1, Fluo-8 calcium fluorescence; at 3 µM; active compounds read high; vehicle wells 0%, saturating PEA agonist 100%. In a few lines: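 Repeats: no replicates (n 1) | Material: CHO-derived RD-HGA16 cells with stable Gα16 and human TAAR1 | Technique: Kinetic Fluo-8 calcium fluorescence | Schedule: 17-24 h seeding, 75 min 37 °C dye, 30 min RT | Evaluation: % activation from peak over basal fluorescence ratio, DMSO-to-PEA scaled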
Take `O=C(CCNC(=O)Cn1ccc2ccccc2c1=O)NCCC1=CCCCC1`: the activation is 1.79% (inactive). As for `O=c1c2cc(Br)ccc2nc(-c2cccc(Cl)c2)n1O`, the activation was 51.9% (active). Next, `Brc1ccc(COCCc2cn(Cc3ccccc3)c3ccccc23)cc1`: 0.28% (inactive); `COc1cccc(NC(=O)N(C)C[C@@H]2OCc3cn(nn3)CCCC(=O)N([C@@H](C)CO)C[C@H]2C)c1`: 1.34% (inactive). Next, `COC(=O)Cc1nnn2c1[C@H](C)[C@@H](OC)c1cc(Br)ccc1-2`: 0.26% (inactive); `O=C(CO/N=C/c1ccccc1O)NNC(=O)c1ccccc1Cl`: 8.86% (inactive); `CC(C)[C@H](NC(=O)N1CCn2c1nc1ccccc12)C(=O)NC1CC1`: 1.88% (inactive). For `COC1=CCC2([N+](=O)[O-])CN(CC(=O)O)CC1([N+](=O)[O-])C2` (configuration not stated), the activation is 1.51% (inactive). `COc1ccccc1N1CCN(C(=O)c2cc(=O)c3cc(C)cc(C)c3o2)CC1`: the activation was 0.2% (inactive). Regarding `O=C(Nc1ccc(Cl)cc1)Nc1ccc(Oc2cccnc2)nc1`, the activation was 35.4% (inactive). Next, `C[C@@H]1CN([C@H](C)CO)C(=O)CCCn2cc(nn2)CO[C@H]1CN(C)C(=O)Nc1ccc(N2CCCCC2)cc1`: 0.76% (inactive). Regarding `Cc1c(CN2CCCCC2)c(O)n(CCO)c(=O)c1C#N`, the activation is 11.5% (inactive). As to `CCOC(=O)N(Cc1ccccc1)C1CC1`, the activation is 3.18% (inactive).

As to `CCn1nccc1C(=O)Nc1ccc(S(=O)(=O)NC23CC4CC(CC(C4)C2)C3)cc1`, the activation is 42.5% (active). Consider `CC/C(=C(/c1ccccc1)c1ccc(OCC[N+](C)(C)C)cc1)c1ccccc1`, for which the activation was 13.5% (inactive). Next, `Nc1nc2c(ncn2[C@@H]2O[C@H](C(=O)N[C@H](Cc3ccccc3)C(=O)NCC3CCCCC3)[C@@H](O)[C@H]2O)c(=O)[nH]1`: 2.45% (inactive). As for `COC(=O)Cc1nnn2c1[C@H](C)[C@H](c1ccccc1Br)OCC2`, the activation was 2.69% (inactive).

Consider `O=C(N/N=C/c1cc(Cl)cc([N+](=O)[O-])c1O)C(O)(c1ccccc1)c1ccccc1`, for which the activation was 42.4% (active). Regarding `Cc1ccc(C2(C)NC(=O)N(CC(=O)N3CC(=O)Nc4ccccc43)C2=O)cc1` (configuration not stated), the activation was 1.06% (inactive). On to `Cn1cnc2c1c(=O)n(Cc1c(Cl)cccc1Cl)c(=O)n2C`, for which the activation is 1.55% (inactive). Next, `CCOc1ccc(Cn2nnc(C(=O)Nc3ccc(OC)cc3OC)c2N)cc1`: 42.5% (active); `COc1ccc(-c2ccc3c(n2)CCCN3S(=O)(=O)c2ccc(C)cc2)cc1`: 1.61% (inactive).
